Test results taken from ChEMBL document CHEMBL3108692, “Potent Targeting of the STAT3 Protein in Brain Cancer Stem Cells: A Promising Route for Treating Glioblastoma” (ACS Med Chem Lett, 2013).
Activity calls are given as the source filed them. No cut-off for these calls is given here.

What was measured:
[1] = target: T1, Signal transducer and activator of transcription 3 (Homo sapiens, UniProt P40763); assay: Competitive binding affinity to STAT3 SH2 domain (unknown origin) assessed as inhibition of interaction with FAMpYLPQTV after 15 to 30 mins by fluorescent polarization assay
T1 sequence (P40763 whole entry, the tested form may be a part): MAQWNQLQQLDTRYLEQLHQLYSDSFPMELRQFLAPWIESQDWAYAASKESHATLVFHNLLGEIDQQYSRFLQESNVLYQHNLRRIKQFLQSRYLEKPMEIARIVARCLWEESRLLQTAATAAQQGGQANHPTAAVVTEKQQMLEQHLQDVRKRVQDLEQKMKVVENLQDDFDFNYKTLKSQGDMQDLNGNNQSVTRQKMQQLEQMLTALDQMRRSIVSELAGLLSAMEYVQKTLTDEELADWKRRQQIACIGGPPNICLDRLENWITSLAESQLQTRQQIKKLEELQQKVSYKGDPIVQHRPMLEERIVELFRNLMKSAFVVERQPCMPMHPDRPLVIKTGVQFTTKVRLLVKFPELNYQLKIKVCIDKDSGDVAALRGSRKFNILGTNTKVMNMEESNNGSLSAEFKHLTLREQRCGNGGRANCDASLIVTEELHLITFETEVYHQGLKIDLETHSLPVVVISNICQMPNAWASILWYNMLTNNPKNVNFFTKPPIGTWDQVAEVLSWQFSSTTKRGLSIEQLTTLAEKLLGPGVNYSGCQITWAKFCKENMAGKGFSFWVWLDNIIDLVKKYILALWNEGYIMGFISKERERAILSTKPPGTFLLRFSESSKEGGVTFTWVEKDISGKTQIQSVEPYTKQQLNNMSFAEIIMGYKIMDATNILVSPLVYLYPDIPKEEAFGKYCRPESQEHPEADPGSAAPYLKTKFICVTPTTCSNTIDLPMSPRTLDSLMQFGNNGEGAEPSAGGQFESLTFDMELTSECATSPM

[2] = target: Tyrosine-protein kinase Fer (Homo sapiens) (UniProt P16591); assay: Inhibition of FER (unknown origin) SH3 domain expressed in HEK293 cells at 500 nM preincubated for 1 hr followed by compound washout measured after 30 mins by qPCR analysis; assay type: cell-based
[3] = target: Proto-oncogene tyrosine-protein kinase Src (Homo sapiens) (UniProt P12931); assay: Inhibition of c-Src (unknown origin) at 5 uM after 120 mins relative to control
Chain of Proto-oncogene tyrosine-protein kinase Src (Homo sapiens) (P12931 2-536 limits assumed): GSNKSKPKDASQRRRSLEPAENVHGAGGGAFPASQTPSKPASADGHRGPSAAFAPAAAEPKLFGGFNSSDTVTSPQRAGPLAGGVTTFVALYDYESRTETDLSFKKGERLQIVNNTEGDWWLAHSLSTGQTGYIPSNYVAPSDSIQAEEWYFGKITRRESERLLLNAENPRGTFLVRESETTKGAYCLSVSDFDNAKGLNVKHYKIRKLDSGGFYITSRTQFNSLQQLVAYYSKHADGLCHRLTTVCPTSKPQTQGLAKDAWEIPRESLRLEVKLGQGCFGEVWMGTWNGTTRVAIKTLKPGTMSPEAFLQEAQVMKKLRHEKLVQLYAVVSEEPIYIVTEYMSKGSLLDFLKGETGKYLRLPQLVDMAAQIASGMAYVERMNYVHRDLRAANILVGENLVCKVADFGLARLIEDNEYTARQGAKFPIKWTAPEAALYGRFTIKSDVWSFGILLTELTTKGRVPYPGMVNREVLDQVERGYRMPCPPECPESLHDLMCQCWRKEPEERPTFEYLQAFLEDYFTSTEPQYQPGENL

[4] = Cytotoxicity against HF2006 cells assessed as cell viability at 5 uM after 3 days by Alamar Blue assay; assay type: cell-based; details: human, 72 h
Method in brief: (§1)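 Normal human fetal astrocytes (healthy, non-tumor cells) were exposed to compounds at concentrations up to 5 μM, with viability as the cytotoxicity read-out.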

Mus musculus = assay: In vivo inhibition of STAT3 phosphorylation in tumor of NOD-SCID mouse xenografted with human BT73 cells at 10 mg/kg, ip administered as 4 days on/3 days off schedule measured 2 hrs post last dose; assay type: functional, organism-based; parameters: dose 10 mg/kg
Method in brief: (§2)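 Mice were NOD-SCID with orthotopic BT73 human glioma xenografts. Starting on day 7, they received 10 intraperitoneal doses of 10 mg/kg or vehicle on a 4 days on/3 days off schedule. Animals were killed 2 h after the last dose and brain tumors excised. Read-outs were hematoxylin/eosin staining for tumor cellularity and immunohistochemistry for pSTAT3, Ki67 (proliferation) and TUNEL (apoptosis).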

Homo sapiens [5] = species on record: Homo sapiens; assay: Inhibition of AKT phosphorylation in human 147EF cells at 0.1 to 1 uM after 3 hrs by Western blotting analysis; assay type: cell-based
cells = details: Homo sapiens, 72 h
[6] = target: Tyrosine-protein kinase JAK2 (Homo sapiens) (UniProt O60674); assay: Inhibition of JAK2 (unknown origin) SH2 domain expressed in HEK293 cells at 500 nM preincubated for 1 hr followed by compound washout measured after 30 mins by qPCR analysis; assay type: cell-based
Chain of Tyrosine-protein kinase JAK2 (Homo sapiens) (O60674 whole entry, the tested form may be a part): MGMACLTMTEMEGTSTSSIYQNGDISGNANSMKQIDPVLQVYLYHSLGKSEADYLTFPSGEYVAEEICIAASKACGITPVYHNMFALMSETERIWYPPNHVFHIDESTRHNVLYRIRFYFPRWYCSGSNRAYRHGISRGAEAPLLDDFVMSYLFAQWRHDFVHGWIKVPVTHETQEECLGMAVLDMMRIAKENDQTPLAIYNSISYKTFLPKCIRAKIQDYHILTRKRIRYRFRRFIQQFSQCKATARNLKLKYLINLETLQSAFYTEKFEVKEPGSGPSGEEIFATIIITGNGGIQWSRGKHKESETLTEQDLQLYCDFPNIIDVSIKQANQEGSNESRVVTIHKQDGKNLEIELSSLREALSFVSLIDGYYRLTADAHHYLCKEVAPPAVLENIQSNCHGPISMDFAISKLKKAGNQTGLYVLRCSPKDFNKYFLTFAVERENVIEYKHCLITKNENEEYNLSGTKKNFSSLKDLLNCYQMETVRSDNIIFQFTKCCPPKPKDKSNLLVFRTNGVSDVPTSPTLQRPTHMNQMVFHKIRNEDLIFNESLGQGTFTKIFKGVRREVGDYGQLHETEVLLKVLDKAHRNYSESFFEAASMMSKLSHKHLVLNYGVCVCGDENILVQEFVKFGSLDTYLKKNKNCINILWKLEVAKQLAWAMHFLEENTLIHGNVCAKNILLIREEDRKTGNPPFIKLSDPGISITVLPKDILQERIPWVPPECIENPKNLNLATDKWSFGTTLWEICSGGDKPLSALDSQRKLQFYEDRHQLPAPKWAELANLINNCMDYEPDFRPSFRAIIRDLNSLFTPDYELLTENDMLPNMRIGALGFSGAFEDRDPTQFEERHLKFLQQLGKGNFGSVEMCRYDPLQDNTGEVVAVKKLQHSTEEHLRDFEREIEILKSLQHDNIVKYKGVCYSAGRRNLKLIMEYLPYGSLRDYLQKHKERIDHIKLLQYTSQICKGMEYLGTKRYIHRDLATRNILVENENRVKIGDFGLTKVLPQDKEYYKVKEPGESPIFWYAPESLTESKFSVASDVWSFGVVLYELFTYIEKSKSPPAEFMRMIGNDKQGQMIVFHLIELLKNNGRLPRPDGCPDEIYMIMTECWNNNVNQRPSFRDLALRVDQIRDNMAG

[7] = target: Tyrosine-protein kinase JAK1 (Homo sapiens) (UniProt P23458); assay: Inhibition of JAK1 (unknown origin) SH2 domain expressed in HEK293 cells at 500 nM preincubated for 1 hr followed by compound washout measured after 30 mins by qPCR analysis; assay type: cell-based
Chain of Tyrosine-protein kinase JAK1 (Homo sapiens) (P23458 whole entry, the tested form may be a part): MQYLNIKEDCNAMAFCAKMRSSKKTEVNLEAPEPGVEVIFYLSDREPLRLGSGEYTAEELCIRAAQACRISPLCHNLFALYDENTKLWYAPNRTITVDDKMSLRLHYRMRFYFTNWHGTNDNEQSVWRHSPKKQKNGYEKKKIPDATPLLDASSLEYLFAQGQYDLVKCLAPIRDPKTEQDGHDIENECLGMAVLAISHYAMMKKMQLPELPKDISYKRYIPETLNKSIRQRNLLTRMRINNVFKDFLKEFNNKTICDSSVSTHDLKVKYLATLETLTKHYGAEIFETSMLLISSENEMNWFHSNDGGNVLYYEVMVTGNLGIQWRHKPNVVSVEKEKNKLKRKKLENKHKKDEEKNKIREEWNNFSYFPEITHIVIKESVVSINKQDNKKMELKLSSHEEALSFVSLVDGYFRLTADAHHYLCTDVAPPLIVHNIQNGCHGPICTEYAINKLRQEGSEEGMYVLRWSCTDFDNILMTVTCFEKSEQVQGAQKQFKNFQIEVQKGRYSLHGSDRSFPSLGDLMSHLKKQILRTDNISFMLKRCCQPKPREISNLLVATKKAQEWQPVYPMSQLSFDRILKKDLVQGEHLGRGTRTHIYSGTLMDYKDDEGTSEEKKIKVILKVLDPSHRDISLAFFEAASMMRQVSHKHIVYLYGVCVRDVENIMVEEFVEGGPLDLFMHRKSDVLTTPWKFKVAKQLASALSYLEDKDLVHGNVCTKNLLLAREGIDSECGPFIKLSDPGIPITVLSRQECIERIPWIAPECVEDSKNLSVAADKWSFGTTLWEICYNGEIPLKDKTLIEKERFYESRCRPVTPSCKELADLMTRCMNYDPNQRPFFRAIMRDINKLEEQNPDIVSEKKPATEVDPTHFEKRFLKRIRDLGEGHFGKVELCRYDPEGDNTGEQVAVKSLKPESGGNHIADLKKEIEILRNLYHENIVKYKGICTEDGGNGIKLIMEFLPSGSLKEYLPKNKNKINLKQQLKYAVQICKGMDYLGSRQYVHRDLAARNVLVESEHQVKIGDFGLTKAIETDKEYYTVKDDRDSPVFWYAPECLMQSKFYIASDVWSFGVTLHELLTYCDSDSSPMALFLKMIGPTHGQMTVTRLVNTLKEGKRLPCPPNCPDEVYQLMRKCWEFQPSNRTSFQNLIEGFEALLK

BT73 [8] = assay: Antitumor activity against human BT73 cells xenografted in NOD-SCID mouse assessed as decrease in tumor size at 10 mg/kg, ip administered as 4 days on/3 days off schedule measured 2 hrs post last dose by hematoxylin/eosin staining; assay type: functional, organism-based; parameters: dose 10 mg/kg; method in brief: as §2
[9] = target: T1, Signal transducer and activator of transcription 3; assay: Inhibition of STAT3 phosphorylation at Y705 in human 147EF cells at 0.1 to 1 uM after 3 hrs by Western blotting analysis; assay type: cell-based
[10] = Cytotoxicity against human 84EF cells assessed as cell viability after 3 days by Alamar Blue assay; details: 72 h
[11] = target: Tyrosine-protein kinase JAK2 (Homo sapiens) (UniProt O60674); assay: Inhibition of JAK2 (unknown origin) at 5 uM after 120 mins relative to control
[12] = target: T2, Signal transducer and activator of transcription 5A (Homo sapiens, UniProt P42229); assay: Binding affinity to His-tagged STAT5 (unknown origin) by SPR spectroscopic analysis
T2 sequence (P42229 whole entry): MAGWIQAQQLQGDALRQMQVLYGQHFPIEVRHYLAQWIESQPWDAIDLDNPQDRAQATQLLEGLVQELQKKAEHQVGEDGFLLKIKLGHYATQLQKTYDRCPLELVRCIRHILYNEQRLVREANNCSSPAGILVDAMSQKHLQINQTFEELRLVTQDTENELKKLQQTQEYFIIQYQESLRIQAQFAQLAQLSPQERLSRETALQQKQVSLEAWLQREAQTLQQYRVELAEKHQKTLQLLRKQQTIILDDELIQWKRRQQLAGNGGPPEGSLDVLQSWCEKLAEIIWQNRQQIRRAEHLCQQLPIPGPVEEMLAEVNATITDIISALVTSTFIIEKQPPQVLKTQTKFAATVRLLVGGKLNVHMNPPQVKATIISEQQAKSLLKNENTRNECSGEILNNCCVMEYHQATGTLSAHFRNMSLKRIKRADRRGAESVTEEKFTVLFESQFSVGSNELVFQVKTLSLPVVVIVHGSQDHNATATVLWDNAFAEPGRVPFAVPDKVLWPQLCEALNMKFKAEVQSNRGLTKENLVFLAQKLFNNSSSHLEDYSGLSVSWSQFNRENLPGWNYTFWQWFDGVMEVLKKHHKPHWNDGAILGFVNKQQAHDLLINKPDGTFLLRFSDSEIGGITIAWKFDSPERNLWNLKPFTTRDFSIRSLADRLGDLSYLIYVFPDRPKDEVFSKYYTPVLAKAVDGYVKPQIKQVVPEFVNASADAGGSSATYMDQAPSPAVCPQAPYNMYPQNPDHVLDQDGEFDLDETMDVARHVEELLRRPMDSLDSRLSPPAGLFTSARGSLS
Method in brief: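 SPR binding to STAT3 and STAT5 proteins was run at several analyte concentrations: 5.000, 1.667, 0.556 and 0.185 μM.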

[13] = target: Platelet-derived growth factor receptor beta (Homo sapiens) (UniProt P09619); assay: Inhibition of PDGFRB (unknown origin) expressed in HEK293 cells at 500 nM preincubated for 1 hr followed by compound washout measured after 30 mins by qPCR analysis relative to control; assay type: cell-based
Chain of Platelet-derived growth factor receptor beta (Homo sapiens) (P09619 whole entry): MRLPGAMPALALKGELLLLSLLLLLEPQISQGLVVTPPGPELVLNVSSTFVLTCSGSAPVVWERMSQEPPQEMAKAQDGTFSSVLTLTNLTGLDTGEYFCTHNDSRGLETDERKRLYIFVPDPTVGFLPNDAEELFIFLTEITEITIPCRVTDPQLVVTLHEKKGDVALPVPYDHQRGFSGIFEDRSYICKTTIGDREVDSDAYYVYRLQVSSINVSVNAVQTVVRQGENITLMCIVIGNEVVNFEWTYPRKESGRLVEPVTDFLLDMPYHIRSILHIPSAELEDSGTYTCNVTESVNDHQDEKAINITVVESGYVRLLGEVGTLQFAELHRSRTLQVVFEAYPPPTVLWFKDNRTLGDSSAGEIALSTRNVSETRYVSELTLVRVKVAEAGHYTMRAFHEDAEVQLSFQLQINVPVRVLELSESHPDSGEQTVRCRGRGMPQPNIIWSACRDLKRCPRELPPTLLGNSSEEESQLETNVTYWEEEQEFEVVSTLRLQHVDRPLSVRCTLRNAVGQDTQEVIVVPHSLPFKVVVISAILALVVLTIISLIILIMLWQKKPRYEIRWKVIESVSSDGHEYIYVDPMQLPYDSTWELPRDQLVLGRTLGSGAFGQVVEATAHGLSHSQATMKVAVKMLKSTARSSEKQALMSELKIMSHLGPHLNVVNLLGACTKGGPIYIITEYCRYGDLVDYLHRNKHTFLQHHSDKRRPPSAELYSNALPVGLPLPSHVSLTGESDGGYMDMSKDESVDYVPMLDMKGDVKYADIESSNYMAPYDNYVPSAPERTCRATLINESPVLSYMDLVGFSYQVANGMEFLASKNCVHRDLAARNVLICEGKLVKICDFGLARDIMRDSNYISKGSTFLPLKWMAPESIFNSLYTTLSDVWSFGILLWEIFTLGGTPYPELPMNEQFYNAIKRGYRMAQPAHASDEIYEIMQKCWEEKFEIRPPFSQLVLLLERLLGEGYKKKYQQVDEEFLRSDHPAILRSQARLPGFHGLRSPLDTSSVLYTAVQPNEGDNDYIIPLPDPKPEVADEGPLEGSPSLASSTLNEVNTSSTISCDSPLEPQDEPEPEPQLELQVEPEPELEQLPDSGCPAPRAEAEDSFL

[14] = target: Platelet-derived growth factor receptor beta (Homo sapiens) (UniProt P09619); assay: Inhibition of PDGFRB (unknown origin) at 10 uM by enzymatic assay
[15] = target: T1, Signal transducer and activator of transcription 3; assay: Inhibition of STAT3 phosphorylation at Y705 in human 73M cells at 1 uM; assay type: cell-based
Method in brief: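 Human 73M glioblastoma brain tumour stem cells were exposed to the inhibitor alongside the JAK2 inhibitor reference WP1066. Activated STAT3 was then read out by Western blot for STAT3 phosphorylated at Y705.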

[16] = Cytotoxicity against human 25EF cells assessed as cell viability after 3 days by Alamar Blue assay; details: 72 h
BT73 [17] = assay: Antitumor activity against human BT73 cells xenografted in NOD-SCID mouse assessed as induction of apoptosis in tumor at 10 mg/kg, ip administered as 4 days on/3 days off schedule measured 2 hrs post last dose by TUNEL assay; assay type: functional, organism-based; parameters: dose 10 mg/kg; method in brief: as §2
[18] = Cytotoxicity against human 73M cells assessed as cell viability after 8 days by Alamar Blue assay; assay type: functional, cell-based; details: 192 h
[19] = target: Epidermal growth factor receptor (Homo sapiens) (UniProt P00533); assay: Inhibition of EGFR in human 147EF cells after 6 hrs by Western blotting analysis; assay type: cell-based
[20] = target: Mitogen-activated protein kinase 3 (Homo sapiens) (UniProt P27361); assay: Inhibition of ERK1 (unknown origin) at 5 uM after 120 mins
Chain of Mitogen-activated protein kinase 3 (Homo sapiens) (P27361 whole entry): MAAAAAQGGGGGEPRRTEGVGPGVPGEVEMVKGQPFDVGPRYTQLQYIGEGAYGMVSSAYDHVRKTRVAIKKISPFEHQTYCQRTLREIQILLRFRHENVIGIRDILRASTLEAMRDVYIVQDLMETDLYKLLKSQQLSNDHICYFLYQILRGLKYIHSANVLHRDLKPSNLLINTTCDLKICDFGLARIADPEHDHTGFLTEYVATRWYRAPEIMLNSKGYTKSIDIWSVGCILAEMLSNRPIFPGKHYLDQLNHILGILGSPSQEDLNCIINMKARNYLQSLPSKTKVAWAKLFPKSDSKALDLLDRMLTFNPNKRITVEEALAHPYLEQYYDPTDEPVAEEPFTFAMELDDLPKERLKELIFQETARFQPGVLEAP

[21] = Cytotoxicity against human 30M cells assessed as cell viability after 8 days by Alamar Blue assay; assay type: functional, cell-based; details: 192 h
[22] = target: RAC-alpha serine/threonine-protein kinase (Homo sapiens) (UniProt P31749); assay: Inhibition of AKT1 (unknown origin) at 5 uM after 120 mins
[23] = target: Tyrosine-protein kinase Fyn (Homo sapiens) (UniProt P06241); assay: Inhibition of FYN (unknown origin) SH3 domain expressed in HEK293 cells at 500 nM preincubated for 1 hr followed by compound washout measured after 30 mins by qPCR analysis; assay type: cell-based
[24] = Cytotoxicity against HF2003 cells assessed as cell viability at 5 uM after 3 days by Alamar Blue assay; assay type: cell-based; details: human, 72 h; method in brief: as §1
Homo sapiens [25] = species on record: Homo sapiens; assay: Inhibition of MAPK in human 147EF cells after 6 hrs by Western blotting analysis; assay type: cell-based
[26] = target: Tyrosine-protein kinase Fes/Fps (Homo sapiens) (UniProt P07332); assay: Inhibition of FES (unknown origin) SH3 domain expressed in HEK293 cells at 500 nM preincubated for 1 hr followed by compound washout measured after 30 mins by qPCR analysis; assay type: cell-based
[27] = Cytotoxicity against human 73EF cells assessed as cell viability after 3 days by Alamar Blue assay; details: 72 h
[28] = Cytotoxicity against human 30M cells assessed as cell viability after 3 days by Alamar Blue assay; details: 72 h
Homo sapiens [29] = species on record: Homo sapiens; assay: Inhibition of AKT in human 147EF cells after 6 hrs by Western blotting analysis; assay type: cell-based
[30] = target: Tyrosine-protein kinase JAK1 (Homo sapiens) (UniProt P23458); assay: Inhibition of JAK1 (unknown origin) at 5 uM after 120 mins
BT73 [31] = assay: Antitumor activity against human BT73 cells xenografted in NOD-SCID mouse assessed as tumor growth inhibition by measuring downregulation of Ki67 protein expression at 10 mg/kg, ip administered as 4 days on/3 days off schedule measured 2 hrs post last dose; assay type: functional, organism-based; parameters: dose 10 mg/kg; method in brief: as §2
[32] = Cytotoxicity against human 67EF cells assessed as cell viability after 3 days by Alamar Blue assay; details: 72 h
Homo sapiens [33] = species on record: Homo sapiens; assay: Induction of apoptosis in human 147EF cells assessed as PARP cleavage at 0.1 to 1 uM after 3 hrs by Western blotting analysis; assay type: functional, cell-based
[34] = target: Tyrosine-protein kinase JAK2 (Homo sapiens) (UniProt O60674); assay: Inhibition of JAK2 in human 147EF cells after 6 hrs by Western blotting analysis; assay type: cell-based
[35] = target: Proto-oncogene tyrosine-protein kinase Src (Homo sapiens) (UniProt P12931); assay: Inhibition of Src in human 147EF cells after 6 hrs by Western blotting analysis; assay type: cell-based

## CCOC(=O)C(=O)Nc1ccc(N(Cc2ccc(C3CCCCC3)cc2)C(=O)CN(C)S(=O)(=O)c2c(F)c(F)c(F)c(F)c2F)cc1
[1]
  inhibition: inactive

## CN(CC(=O)N(Cc1ccc(C2CCCCC2)cc1)c1ccc(C(=O)O)cc1)S(=O)(=O)c1c(F)c(F)c(F)c(F)c1F
[2]
  inhibition: inactive
[3]
  inhibition: 50%
[4]
  Activity: Non-toxic
Mus musculus
  inhibition: Active
Homo sapiens [5]
  inhibition: Active
cells
  IC50: 66 nM
[6]
  inhibition: inactive
[7]
  inhibition: inactive
BT73 [8]
  Activity: Active
[9]
  inhibition: Active
[10]
  IC50: 102 nM
[11]
  inhibition: 50%
[12]
  Kd: 464 nM
[13]
  inhibition: 35%
[14]
  inhibition: inactive
[15]
  inhibition: Active
[16]
  IC50: 234 nM
BT73 [17]
  Activity: Active
[18]
  IC50: 1030 nM
[19]
  inhibition: inactive
[20]
  inhibition: inactive
[21]
  IC50: 430 nM
[22]
  inhibition: inactive
[23]
  inhibition: inactive
[24]
  Activity: Non-toxic
Homo sapiens [25]
  inhibition: inactive
[26]
  inhibition: inactive
[27]
  IC50: 162 nM
[28]
  IC50: 100 nM
Homo sapiens [29]
  inhibition: inactive
[30]
  inhibition: inactive
BT73 [31]
  TGI: Active
[32]
  IC50: 106 nM
Homo sapiens [33]
  Activity: Active
[34]
  inhibition: inactive
[35]
  inhibition: inactive

## CN(CC(=O)N(Cc1ccc(C2CCCCC2)cc1)c1ccc(C(=O)OCOC(=O)C(C)(C)C)cc1)S(=O)(=O)c1c(F)c(F)c(F)c(F)c1F
[1]
  inhibition: inactive

## CCOC(=O)c1ccc(N(Cc2ccc(C3CCCCC3)cc2)C(=O)CN(C)S(=O)(=O)c2c(F)c(F)c(F)c(F)c2F)cc1
[1]
  inhibition: inactive

## CN(CC(=O)N(Cc1ccc(C2CCCCC2)cc1)c1ccccc1)S(=O)(=O)c1c(F)c(F)c(F)c(F)c1F
[1]
  inhibition: inactive

## COC(=O)c1ccc(N(Cc2ccc(C3CCCCC3)cc2)C(=O)CN(C)S(=O)(=O)c2c(F)c(F)c(F)c(F)c2F)cc1
[1]
  inhibition: inactive
